Reference: ChEMBL document CHEMBL4368921, “Discovery of novel simplified isoxazole derivatives of sampangine as potent anti-cryptococcal agents” (2019)
≈ marks a conversion by molar mass, not a printed value. Calls of active or inactive are those of the source. The rule behind the calls is not given here.

What was measured:
[1] = system: Candida albicans; assay: Antifungal activity against Candida albicans SC5314 after 48 hrs by serial dilution method; type: functional; conditions: SC5314, 48 h
Outline: (§1)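 Broth serial dilution per NCCLS. Medium was RPMI 1640 buffered with 0.165M MOPS, NaHCO3 (0.2%) and NaOH (0.27%). Strains were pre-grown in YPD at 30 °C with shaking. Inoculum 10³ CFU/mL; compounds in DMSO. Plates incubated at 35 °C for 48 h. MIC80 is the concentration giving 80% inhibition.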

[2] = system: Cryptococcus neoformans; assay: Antifungal activity against Cryptococcus neoformans var. grubii H99 after 48 hrs by serial dilution method; type: functional; outline: as §1
[3] = system: Cryptococcus gattii; assay: Antifungal activity against Cryptococcus gattii ATCC 14116 after 48 hrs by serial dilution method; conditions: ATCC 14116, 48 h
[4] = system: Cryptococcus neoformans; assay: Antifungal activity against Cryptococcus neoformans var. grubii ATCC 34877 after 48 hrs by serial dilution method; type: functional; conditions: var. grubii ATCC 34877, 48 h; outline: as §1
[5] = system: Cryptococcus neoformans; assay: Antibiofilm activity against Cryptococcus neoformans var. grubii H99 at 0.062 to 8 ug/mL after 24 hrs by XTT analysis; type: functional, organism-based
Outline: (§2)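 H99 cells at 1.0×10^6 CFU/mL in RPMI 1640 left to adhere 90 min at 37 °C. Non-adherent cells were removed and the wells washed three times with PBS. Fresh RPMI with drug (0.062-8 µg/mL) or drug-free control was added, then 24 h more at 37 °C. Formation rate by XTT reduction. Means ± SD of three independent experiments; ANOVA and t-test.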

[6] = system: Cryptococcus neoformans; assay: Fungistatic activity against Cryptococcus neoformans var. grubii H99 assessed as inhibition of cell growth at 1 ug/mL up to 48 hrs by time-growth curve assay; type: functional; conditions: read-out: GI
Outline: (§3)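 Exponential H99 cells at 2×10^6 cells/mL in 5 mL RPMI 1640 with drug (0.062-1 µg/mL) or DMSO control. Shaken at 200 rpm, 30 °C. Cells counted at 0, 3, 6, 9, 12, 24 and 48 h. Three independent experiments.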

[7] = system: Cryptococcus neoformans; assay: Cell cycle arrest in Cryptococcus neoformans var. grubii H99 assessed as decrease in cells at S phase at 0.5 to 2 ug/mL after 24 hrs by propidium iodide staining-based flow cytometric analysis; type: functional, organism-based
Outline: (§4)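 Exponential H99 cells washed three times with PBS and set at 5×10^5 cells/mL in RPMI 1640. Dosed 0.5, 1 or 2 µg/mL and shaken (200 rpm) at 30 °C for 24 h. Walls digested 1 h at 30 °C in PBS with 0.24% snailase, then fixed overnight in 70% ethanol. Stained with 50 µg/mL PI, 4 °C, 30 min; ~1×10^6 cells read by flow cytometry.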

[8] = system: Cryptococcus neoformans; assay: Cell cycle arrest in Cryptococcus neoformans var. grubii H99 assessed as accumulation of cells at G1 phase at 0.5 ug/mL after 24 hrs by propidium iodide staining-based flow cytometric analysis (reference value: 12.24%); type: functional; outline: as §4
[9] = system: Cryptococcus neoformans; assay: Fungistatic activity against Cryptococcus neoformans var. grubii H99 at 0.25 ug/mL up to 48 hrs by time-growth curve assay; type: functional, organism-based
[10] = system: Cryptococcus neoformans; assay: Induction of apoptosis in Cryptococcus neoformans var. grubii H99 assessed as necrotic cells at 2 ug/mL after 24 hrs by annexin V-FITC/propidium iodide staining-based flow cytometric analysis (reference value: 0.19%); type: functional
[11] = system: Cryptococcus neoformans; assay: Induction of apoptosis in Cryptococcus neoformans var. grubii H99 assessed as early apoptotic cells at 0.5 ug/mL after 24 hrs by annexin V-FITC/propidium iodide staining-based flow cytometric analysis (reference value: 1.05%); type: functional
[12] = system: Cryptococcus neoformans; assay: Induction of apoptosis in Cryptococcus neoformans var. grubii H99 assessed as early apoptotic cells at 1 ug/mL after 24 hrs by annexin V-FITC/propidium iodide staining-based flow cytometric analysis (reference value: 1.05%); type: functional
[13] = system: Cryptococcus neoformans; assay: Induction of apoptosis in Cryptococcus neoformans var. grubii H99 assessed as early apoptotic cells at 2 ug/mL after 24 hrs by annexin V-FITC/propidium iodide staining-based flow cytometric analysis (reference value: 1.05%); type: functional
[14] = system: Cryptococcus neoformans; assay: Inhibition of urease production in Cryptococcus neoformans var. grubii H99 at 64 ug/mL; type: functional, organism-based
Outline: (§5)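 PBS-washed exponential H99 cells at 1×10^6 cells/mL in RPMI 1640 with drug. Drops placed on L-DOPA (melanin) or urea (urease) medium and incubated at 37 °C. Read-out: black versus white colonies for melanin, red medium for urease.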

[15] = system: Cryptococcus neoformans; assay: Fungistatic activity against Cryptococcus neoformans var. grubii H99 up to 48 hrs by time-growth curve assay; type: functional, organism-based; outline: as §3
[16] = system: Cryptococcus neoformans; assay: Induction of apoptosis in Cryptococcus neoformans var. grubii H99 assessed as necrotic cells at 1 ug/mL after 24 hrs by annexin V-FITC/propidium iodide staining-based flow cytometric analysis (reference value: 0.19%); type: functional
[17] = system: Cryptococcus neoformans; assay: Induction of apoptosis in Cryptococcus neoformans var. grubii H99 assessed as late apoptotic cells at 2 ug/mL after 24 hrs by annexin V-FITC/propidium iodide staining-based flow cytometric analysis (reference value: 0.15%); type: functional
[18] = system: Cryptococcus neoformans; assay: Induction of apoptosis in Cryptococcus neoformans var. grubii H99 assessed as late apoptotic cells at 0.5 ug/mL after 24 hrs by annexin V-FITC/propidium iodide staining-based flow cytometric analysis (reference value: 0.15%); type: functional
[19] = system: Cryptococcus neoformans; assay: Fungicidal activity against Cryptococcus neoformans var. grubii H99 at 2 ug/mL after 48 hrs by time-kill assay; type: functional, organism-based
Outline: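 Time-kill: PBS-washed exponential H99 cells at 2×10^6 cells/mL in 5 mL RPMI 1640 with drug, shaken (200 rpm) at 30 °C. Samples taken at 0, 6, 12, 24 and 48 h, diluted and plated on SDA. CFU counted after 48 h at 30 °C.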

[20] = system: Cryptococcus neoformans; assay: Antibiofilm activity against Cryptococcus neoformans var. grubii H99 at 0.062 ug/mL after 24 hrs by XTT analysis relative to control; type: functional; outline: as §2
[21] = system: Cryptococcus neoformans; assay: Inhibition of melanin production in Cryptococcus neoformans var. grubii H99 at 16 ug/mL; type: functional, organism-based; outline: as §5
[22] = system: Cryptococcus neoformans; assay: Induction of apoptosis in Cryptococcus neoformans var. grubii H99 assessed as late apoptotic cells at 1 ug/mL after 24 hrs by annexin V-FITC/propidium iodide staining-based flow cytometric analysis (reference value: 0.15%); type: functional
[23] = system: Cryptococcus neoformans; assay: Cell cycle arrest in Cryptococcus neoformans var. grubii H99 assessed as accumulation of cells at G1 phase at 1 ug/mL after 24 hrs by propidium iodide staining-based flow cytometric analysis (reference value: 12.24%); type: functional; outline: as §4
[24] = system: Cryptococcus neoformans; assay: Cell cycle arrest in Cryptococcus neoformans var. grubii H99 assessed as accumulation of cells at G1 phase at 2 ug/mL after 24 hrs by propidium iodide staining-based flow cytometric analysis (reference value: 12.24%); type: functional; outline: as §4
[25] = system: Cryptococcus neoformans; assay: Induction of apoptosis in Cryptococcus neoformans var. grubii H99 assessed as necrotic cells at 0.5 ug/mL after 24 hrs by annexin V-FITC/propidium iodide staining-based flow cytometric analysis (reference value: 0.19%); type: functional
[26] = system: Cryptococcus neoformans; assay: Fungistatic activity against Cryptococcus neoformans var. grubii H99 at 16 ug/mL up to 48 hrs by time-growth curve assay; type: functional, organism-based
Outline: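 Exponential-phase H99 cells were resuspended in fresh RPMI 1640 at 2×10^6 cells/mL, drug was added, and cultures were shaken at 200 rpm and 30 °C. Aliquots were removed and counted at 0, 3, 6, 9, 12, 24 and 48 h. The control received DMSO. Three independent experiments were run.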

[27] = system: Cryptococcus neoformans; assay: Fungicidal activity against Cryptococcus neoformans var. grubii H99 at 16 ug/mL after 48 hrs by time-kill assay; type: functional, organism-based
Outline: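 Exponential-phase H99 cells were washed three times in PBS and resuspended in RPMI 1640 at 2×10^6 cells/mL. After drug was added, cultures were shaken at 200 rpm and 30 °C. Samples were taken at 0, 6, 12, 24 and 48 h, diluted, and plated on SDA agar. Viable counts were read after 48 h at 30 °C.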

Compound: COc1ccccc1-c1noc2c1C(=O)c1sccc1C2=O
- MIC80 [1]: > 64 mg/L
- MIC80 [2]: 0.5 mg/L (≈ 1.61 µM)

Compound: O=C1c2ccsc2C(=O)c2c(-c3cccs3)noc21
- MIC80 [1]: > 64 mg/L
- MIC80 [2]: 2 mg/L (≈ 6.96 µM)

Compound: Cc1ccc(-c2noc3c2C(=O)c2sccc2C3=O)cc1
- MIC80 [1]: > 64 mg/L
- MIC80 [2]: 1 mg/L (≈ 3.39 µM)

Compound: O=C1c2ccsc2C(=O)c2c(-c3ccc(Br)cc3)noc21
- MIC80 [1]: > 64 mg/L
- MIC80 [2]: > 64 mg/L

Compound: Cc1ccccc1-c1noc2c1C(=O)c1sccc1C2=O
- MIC80 [1]: > 64 mg/L
- MIC80 [2]: 0.25 mg/L (≈ 0.847 µM)

Compound: O=C1c2ccsc2C(=O)c2c(-c3ccccn3)noc21
- MIC80 [1]: 8 mg/L (≈ 28.3 µM)
- MIC80 [2]: 0.25 mg/L (≈ 0.886 µM)

Compound: Cc1cccc(-c2noc3c2C(=O)c2sccc2C3=O)c1
- MIC80 [1]: > 64 mg/L
- MIC80 [2]: 1 mg/L (≈ 3.39 µM)

Compound: O=C1c2ccsc2C(=O)c2c(-c3ccccc3F)noc21
- MIC80 [1]: > 64 mg/L
- MIC80 [2]: 0.25 mg/L (≈ 0.835 µM)

Compound: O=C1c2ccsc2C(=O)c2c(-c3cccc(Cl)c3)noc21
- MIC80 [1]: > 64 mg/L
- MIC80 [2]: > 64 mg/L

Compound: COc1cccc(-c2noc3c2C(=O)c2sccc2C3=O)c1
- MIC80 [1]: > 64 mg/L
- MIC80 [2]: > 64 mg/L

Compound: Cn1cccc1-c1noc2c1C(=O)c1sccc1C2=O
- MIC80 [1]: 16 mg/L (≈ 56.3 µM)
- MIC80 [2]: 4 mg/L (≈ 14.1 µM)

Compound: CCCc1noc2c1C(=O)c1sccc1C2=O
- MIC80 [3]: 0.25 mg/L (≈ 1.01 µM)
- MIC80 [4]: 0.12 mg/L (≈ 0.485 µM)
- MIC80 [1]: 4 mg/L (≈ 16.2 µM)
- MIC80 [2]: 0.12 mg/L (≈ 0.485 µM)
- Activity [5]: Active

Compound: O=C1c2ccsc2C(=O)c2c(-c3cccc(Br)c3)noc21
- MIC80 [1]: > 64 mg/L
- MIC80 [2]: > 64 mg/L

Compound: O=C1c2ccsc2C(=O)c2c(-c3ccccc3Cl)noc21
- MIC80 [1]: > 64 mg/L
- MIC80 [2]: 0.25 mg/L (≈ 0.792 µM)

Compound: CCc1noc2c1C(=O)c1sccc1C2=O
- inhibition of growth at 1 µg/mL [6]: 100%
- MIC80 [3]: 0.25 mg/L (≈ 1.07 µM)
- Activity [7]: Active
- Activity [8]: 50.21%
- Activity [9]: Active
- Activity [10]: 0.32%
- Activity [11]: 20.49%
- MIC80 [4]: 0.12 mg/L (≈ 0.514 µM)
- Activity [12]: 39.23%
- Activity [13]: 50.7%
- inhibition [14]: Active
- Activity [15]: Dose-dependent effect
- Activity [16]: 0.51%
- Activity [17]: 6.78%
- Activity [18]: 3.33%
- Activity [19]: Active
- Activity [20]: >80%
- inhibition [21]: Active
- MIC80 [1]: 2 mg/L (≈ 8.57 µM)
- Activity [22]: 5.39%
- Activity [23]: 49.14%
- Activity [24]: 48.61%
- MIC80 [2]: 0.031 mg/L (≈ 0.133 µM)
- Activity [25]: 1.35%
- Activity [5]: Active

Compound: OC(Cn1cncn1)(Cn1cncn1)c1ccc(F)cc1F [FLUCONAZOLE]
- MIC80 [3]: 8 mg/L (≈ 26.1 µM)
- MIC80 [4]: 8 mg/L (≈ 26.1 µM)
- Activity [26]: Active
- MIC80 [1]: 0.25 mg/L (≈ 0.816 µM)
- MIC80 [2]: 2 mg/L (≈ 6.53 µM)
- Activity [27]: inactive

Compound: COCc1noc2c1C(=O)c1sccc1C2=O
- MIC80 [3]: 0.5 mg/L (≈ 2.01 µM)
- MIC80 [4]: 0.25 mg/L (≈ 1 µM)
- MIC80 [1]: 8 mg/L (≈ 32.1 µM)
- MIC80 [2]: 0.25 mg/L (≈ 1 µM)

Compound: O=C1c2ccsc2C(=O)c2c(-c3ccsc3)noc21
- MIC80 [1]: > 64 mg/L
- MIC80 [2]: 1 mg/L (≈ 3.48 µM)

Compound: C[C@@H]1[C@H](O)[C@@H](C)/C=C/C=C/C=C/C=C/C=C/C=C/C=C/[C@H](O[C@@H]2O[C@H](C)[C@@H](O)[C@H](N)[C@@H]2O)C[C@@H]2O[C@](O)(C[C@@H](O)C[C@@H](O)[C@H](O)CC[C@@H](O)C[C@@H](O)CC(=O)O[C@H]1C)C[C@H](O)[C@H]2C(=O)O
- Activity [5]: Active

Compound: O=C1c2ccsc2C(=O)c2c(-c3ccncc3)noc21
- MIC80 [3]: 1 mg/L (≈ 3.54 µM)
- MIC80 [4]: 0.5 mg/L (≈ 1.77 µM)
- MIC80 [1]: 8 mg/L (≈ 28.3 µM)
- MIC80 [2]: 0.25 mg/L (≈ 0.886 µM)

Compound: O=C1c2ccsc2C(=O)c2c(-c3ccccc3Br)noc21
- MIC80 [1]: > 64 mg/L
- MIC80 [2]: 0.25 mg/L (≈ 0.694 µM)

Compound: COc1ccc(-c2noc3c2C(=O)c2sccc2C3=O)cc1
- MIC80 [1]: > 64 mg/L
- MIC80 [2]: 1 mg/L (≈ 3.21 µM)

Compound: C[C@@H](c1ncncc1F)[C@](O)(Cn1cncn1)c1ccc(F)cc1F [VORICONAZOLE]
- MIC80 [3]: 0.12 mg/L (≈ 0.344 µM)
- MIC80 [4]: 0.12 mg/L (≈ 0.344 µM)
- MIC80 [1]: 0.12 mg/L (≈ 0.344 µM)
- MIC80 [2]: 0.12 mg/L (≈ 0.344 µM)
